Measurements pooled from the literature.
Compare with care: the assays were run in different laboratories.

NC(=O)c1ncn([C@@H]2O[C@H](CO)[C@@H](O)[C@H]2O)n1  CC50 (HeLa; cell growth or viability, MTS): > 250 µM
CN[C@H](CC(C)C)C(=O)N[C@H]1C(=O)N[C@@H](CC(N)=O)C(=O)N[C@H]2C(=O)N[C@H]3C(=O)N[C@H](C(=O)N[C@H](C(=O)O)c4cc(O)cc(O)c4-c4cc3ccc4O)[C@H](O)c3ccc(c(Cl)c3)Oc3cc2cc(c3O[C@@H]2O[C@H](CO)[C@@H](O)[C@H](O)[C@H]2O[C@H]2C[C@](C)(N)[C@H](O)[C@H](C)O2)Oc2ccc(cc2Cl)[C@H]1O  haemolysis (haemolysis; human; 200 µM, 1 h, pH 7.2): ≤ 1%
Nc1ncnc2c1ncn2C[C@H](O)CO  CC50 (HeLa; cell growth or viability, MTS): > 250 µM
Cc1nc(Nc2ccc(NC(=O)c3ccco3)cc2)cc(-n2cccn2)n1  CC50 (HeLa; cell growth or viability, MTS): > 100 µM
CC(C)(C)NC(=O)N[C@H](C(=O)N1C[C@H]2[C@@H]([C@H]1C(=O)NC(CC1CCC1)C(=O)C(N)=O)C2(C)C)C(C)(C)C (some centres unmarked)  CC50 (HCT-8; cell growth or viability, neutral red; 48 h): > 100 µM
CCCC[C@@H]1NC(=O)[C@H](Cc2ccc(O)cc2)NC(=O)[C@@H]2CCCN2C(=O)[C@H](CC(=O)O)NC(=O)[C@H](C)NC(=O)[C@H](Cc2ccccc2)NC(=O)[C@@H]2CSCCC(=O)N3CN(CN(C3)C(=O)CCSC[C@H](NC(C)=O)C(=O)N[C@@H](CC(C)(C)C)C(=O)N3CCC[C@H]3C(=O)N[C@@H](CCC(=O)O)C(=O)N[C@H](CCCCNC(=O)CCc3cn(CCOCCOCCOCCN(CCOCCOCCOCCC(=O)N[C@H]4CSCCC(=O)N5CN6CN(C5)C(=O)CCSC[C@H](NC(=O)[C@@H](CC(=O)O)NC(=O)[C@H](Cc5cccc7ccccc57)NC(=O)[C@@H]5CCCN5C4=O)C(=O)N[C@@H](CCSC)C(=O)N[C@@H](CCCCNC(=N)N)C(=O)N[C@@H](CC(=O)O)C(=O)N[C@@H](Cc4c[nH]c5ccccc45)C(=O)N[C@@H](CO)C(=O)N[C@@H]([C@@H](C)O)C(=O)N4CCC[C@H]4C(=O)N4C[C@H](O)C[C@H]4C(=O)N[C@@H](Cc4c[nH]c5ccccc45)C(=O)N[C@H](C(N)=O)CSCCC6=O)CCOCCOCCOCCn4cc(CCC(=O)NCCCC[C@H]5NC(=O)[C@H](CCC(=O)O)NC(=O)[C@@H]6CCCN6C(=O)[C@H](CC(C)(C)C)NC(=O)[C@@H](NC(C)=O)CSCCC(=O)N6CN7CN(C6)C(=O)CCSC[C@H](NC(=O)[C@H](Cc6ccc(O)cc6)NC(=O)[C@@H]6CCCN6C5=O)C(=O)N[C@@H](Cc5ccccc5)C(=O)N[C@@H](C)C(=O)N[C@@H](CC(=O)O)C(=O)N5CCC[C@H]5C(=O)N[C@@H](Cc5ccc(O)cc5)C(=O)N[C@@H](CCCC)C(=O)N[C@H](C(N)=O)CSCCC7=O)nn4)nn3)C(=O)N3CCC[C@H]3C(=O)N[C@@H](Cc3ccc(O)cc3)C(=O)N2)C(=O)CCSC[C@@H](C(N)=O)NC1=O  clearance (rat, plasma; intravenous, 2 mg/kg): 0.78 L/h/kg
COc1cc(Br)c(C=NNc2nc(-c3ccc(F)cc3)cs2)cc1OC  haemolysis (haemolysis; human; 10 µM, 30 min, pH 7.4): 3.06%
[2H]C([2H])([2H])n1cc2cc(Nc3nc(=O)n(Cc4ncn(C)n4)c(=O)n3Cc3cc(F)c(F)cc3F)c(Cl)cc2n1  clearance (male Sprague-Dawley rat, plasma; intravenous, 5 mg/kg): 0.0617 L/h/kg
CCCCCCCCCCOc1cc2c(O)c(C(=O)OCC)cnc2cc1OCC  IC50 (HeLa; cell growth or viability; 72 h): > 100 µM
CCCC[C@@H]1NC(=O)[C@H](Cc2ccc(O)cc2)NC(=O)[C@@H]2CCCN2C(=O)[C@H](CC(=O)O)NC(=O)[C@H](C)NC(=O)[C@H](Cc2ccccc2)NC(=O)[C@@H]2CSCCC(=O)N3CN(CN(C3)C(=O)CCSC[C@@H](C(=O)N[C@@H](CNC(=O)CCOCCOCCOCCOCCOCCn3cc(CCC(=O)N[C@H]4CSCCC(=O)N5CN6CN(C5)C(=O)CCSC[C@H](NC(=O)[C@@H](CC(=O)O)NC(=O)[C@H](Cc5cccc7ccccc57)NC(=O)[C@@H]5CCCN5C4=O)C(=O)N[C@@H](CCSC)C(=O)N[C@@H](CCCCNC(=N)N)C(=O)N[C@@H](CC(=O)O)C(=O)N[C@@H](Cc4c[nH]c5ccccc45)C(=O)N[C@@H](CO)C(=O)N[C@@H]([C@@H](C)O)C(=O)N4CCC[C@H]4C(=O)N4C[C@H](O)C[C@H]4C(=O)N[C@@H](Cc4c[nH]c5ccccc45)C(=O)N[C@H](C(N)=O)CSCCC6=O)nn3)C(N)=O)NC1=O)C(=O)CCSC[C@H](NC(C)=O)C(=O)N[C@@H](CC(C)(C)C)C(=O)N1CCC[C@H]1C(=O)N[C@@H](CCC(=O)O)C(=O)N[C@H](C)C(=O)N1CCC[C@H]1C(=O)N[C@@H](Cc1ccc(O)cc1)C(=O)N2  clearance (rat, plasma; intravenous, 2 mg/kg): 0.96 L/h/kg
CC[C@H](C)[C@H](N)C(=O)N[C@@H](CC(N)=O)C(=O)N[C@@H](CC(C)C)C(=O)N[C@@H](CCCCN)C(=O)N[C@@H](C)C(=O)N[C@@H](CC(C)C)C(=O)N[C@@H](C)C(=O)N[C@@H](C)C(=O)N[C@@H](CC(C)C)C(=O)N[C@@H](C)C(=O)N[C@@H](CCCCN)C(=O)N[C@@H](CCCCN)C(=O)N[C@H](C(=O)N[C@@H](CC(C)C)C(N)=O)[C@@H](C)CC  haemolysis (haemolysis; human; 100 µM): ≤ 15%
